Data taken from article PMC11568512 (Chemical communications (Cambridge, England), 2024).

Assays:
MDA-MB-231 = assay: Antiproliferative activity, resazurin assay; type: cell-based; settings: Homo sapiens, MDA-MB-231, 72 h, read-out: IC50 MDA-MB-231
A2780 = assay: Antiproliferative activity, resazurin assay; type: cell-based; settings: Homo sapiens, A2780, 72 h, read-out: IC50 A2780
[1] = tested on: tested cancer cell lines (MDA-MB-231, A2780); assay: Antiproliferative activity, text summary over tested cancer cell lines; type: cell-based; settings: 72 h, read-out: IC50 range in the tested cancer cell lines
A2780 cells = assay: Cell cycle analysis by flow cytometry; type: cell-based; settings: A2780, 24-hour incubation, DFX 50 μM, QT and IQT 5 μM
[2] = tested on: transferrin receptor 1 (TfR1); assay: Western blot of iron handlers; type: cell-based; settings: DFX 50 μM, QT and IQT 5 μM, FAC 50 μM
How it was run: (§1)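 A2780 cancer cells were exposed to test compounds (5 μM) or the reference iron chelator deferasirox (50 μM), with DMSO vehicle as control. Transferrin receptor 1 and ferritin heavy chain were probed by Western blot as markers of iron signalling. Statistics used t-tests versus DMSO vehicle.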

[3] = tested on: ferritin heavy chain (ferritin H); assay: Western blot of iron handlers; type: cell-based; settings: DFX 50 μM, QT and IQT 5 μM, FAC 50 μM
How it was run: as §1

[4] = cited from earlier work

IC50 (MDA-MB-231)	IC50 (A2780)	IC50 [1]	Compound	cell cycle effect (A2780 cells)	TfR1 expression level [2]	ferritin H expression level [3]	reduction in FBS [4]
15 ± 2 µM	12 ± 2 µM	10 to 20 µM	O=C(O)c1ccc(-n2nc(-c3ccccc3O)nc2-c2ccccc2O)cc1 [DFX, deferasirox]	cell accumulation in the S-phase	upregulation of TfR1	degradation of ferritin	
			Cc1nc(-[n+]2nc(-c3ccccc3)nn2-c2ccccc2)sc1C.[Br-] [MTT, 3-(4,5-dimethyl-2-thiazolyl)-2,5-diphenyl-tetrazolium]				prone to reduction in FBS
			ferric ammonium citrate [FAC]		decreased TfR1 expression	upregulation of ferritin	
